Results published in PMC10685179 (RSC Advances, 2023).
In brackets after ≈: the same amount, converted by molar mass. Residues, ends and D or L forms follow the SMILES beside them. *: point of attachment. βNA = c1ccc2cc(N*)ccc2c1

Experiments:
E. faecalis KA247 [1] = assay: Agar well-diffusion, inhibition zone; format: cell-based, Enterococcus faecalis
Procedure, shortened: (§1)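 Clinical MDR isolates from complicated UTI patients. Suspensions were made in Tryptic Soya and Sabouraud broths from subcultures on Tryptic Soya and Sabouraud agar plates. Agar well diffusion followed CLSI guidelines, with test compounds applied at 10 μM in DMSO. Fosfomycin and fluconazole were positive controls and DMSO the negative control. Zone diameters were read in mm, in triplicate.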

S. aureus KA112 [2] = assay: Agar well-diffusion, inhibition zone; format: cell-based, Staphylococcus aureus
Procedure, shortened: as §1

E. coli KA780 [3] = assay: Agar well-diffusion, inhibition zone; format: cell-based, Escherichia coli
Procedure, shortened: as §1

P. mirabilis KA320 [4] = assay: Agar well-diffusion, inhibition zone; format: cell-based, Proteus mirabilis
Procedure, shortened: as §1

C. albicans KA205 [5] = assay: Agar well-diffusion, inhibition zone; format: cell-based, Candida albicans; conditions: for zone of inhibition at 10 µM: Candida albicans, KA205, read-out: Average diameter of inhibition zone (ZI)
Procedure, shortened: as §1

C. tropicalis KA205 [6] = assay: Agar well-diffusion, inhibition zone; format: cell-based, Candida tropicalis; conditions: for zone of inhibition at 10 µM: Candida tropicalis, KA205, read-out: Average diameter of inhibition zone (ZI)
Procedure, shortened: as §1

E. faecalis KA247 [7] = assay: Broth microdilution MIC and MBC; format: cell-based; conditions: Enterococcus faecalis, KA247, 24 h
S. aureus KA112 [8] = assay: Broth microdilution MIC and MBC; format: cell-based; conditions: Staphylococcus aureus; for MIC: KA112, 24 h; for MBC: KA112, read-out: MBC/MIC
E. coli KA780 [9] = assay: Broth microdilution MIC and MBC; format: cell-based; conditions: Escherichia coli; for MIC: KA780, 24 h; for MBC: KA780, read-out: MBC/MIC
P. mirabilis KA320 [10] = assay: Broth microdilution MIC and MBC; format: cell-based; conditions: Proteus mirabilis; for MIC: KA320, 24 h; for MBC: KA320, read-out: MBC/MIC
C. albicans KA205 [11] = assay: Broth microdilution MIC and MFC; format: cell-based; conditions: Candida albicans; for MIC: KA205, 24 h; for MFC: KA205, read-out: MFC/MIC
C. tropicalis KA205 [12] = assay: Broth microdilution MIC and MFC; format: cell-based; conditions: Candida tropicalis; for MIC: KA205, 24 h; for MFC: KA205, read-out: MFC/MIC
bacterial isolates [13] = assay: Broth microdilution MIC/MBC, bacterial panel; format: cell-based; conditions: pyrrole 6b versus thiophene 6a; bacteria
fungal isolates [14] = assay: Agar well-diffusion, inhibition zone, fungal panel; format: cell-based
Procedure, shortened: as §1

[15] = test system: MDR bacterial and fungal isolates; assay: Broth microdilution MIC/MBC/MFC, whole panel; format: cell-based; conditions: bactericidal/fungicidal if MBC or MFC not greater than four times the MIC
fungal isolates [16] = assay: Broth microdilution MIC/MFC, fungal panel; format: cell-based
fungal isolates [17] = assay: Time-kill kinetics, fungal isolates; format: cell-based; conditions: at MIC
Procedure, shortened: (§2)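 Untreated organisms served as controls. Bacteria were sampled at 0, 2, 4, 6, 8, 12, 18 and 24 h, and fungi at 0, 2, 4, 6, 8, 18, 24 and 48 h. Counts were made by plate count and plotted as log10 CFU mL−1 versus time.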

E. coli Kam3-AcrB = assay: Ethidium bromide; format: cell-based; conditions: phosphonates 0.06 to 2 μg mL^−1; PaβN 20 μg mL^−1
Procedure, shortened: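 E. coli Kam3-AcrB (pSYC plasmid encoding AcrB) was grown to mid-log phase in TS broth and pelleted at 5000×g for 5 min at 4 °C. Cells were washed twice in PBS pH 7.4 and adjusted to OD600 ≈0.5. Cells were treated with phosphonates (0.06–2 μg mL−1) or 0.1% DMSO for 12 h, then combined with EtBr, 25 mM glucose (final) and PaβN 20 μg mL−1. Fluorescence was read over 38 min, […], as RFU.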

E. faecalis KA247 [18] = assay: Checkerboard microdilution synergy with fosfomycin; format: cell-based, Enterococcus faecalis
S. aureus KA112 [19] = assay: Checkerboard microdilution synergy with fosfomycin; format: cell-based, Staphylococcus aureus
E. coli KA780 [20] = assay: Checkerboard microdilution synergy with fosfomycin; format: cell-based, Escherichia coli
P. mirabilis KA320 [21] = assay: Checkerboard microdilution synergy with fosfomycin; format: cell-based, Proteus mirabilis
C. albicans KA205 [22] = assay: Checkerboard microdilution synergy with fluconazole; format: cell-based, Candida albicans
C. tropicalis KA205 [23] = assay: as above; format: cell-based, Candida tropicalis
MDR microbial isolates = assay: Time-kill kinetics, whole panel; format: cell-based; conditions: all pathogenic isolates
Procedure, shortened: as §2

bacterial isolates [24] = assay: Time-kill kinetics, bacterial isolates; format: cell-based; conditions: at MIC
Procedure, shortened: as §2

[25] = test system: fosfomycin-resistant (FO-R) E. coli KA780; assay: SEM of outer membrane integrity; format: cell-based; conditions: at MIC, compared with DMSO
[26] = test system: BNL: mouse normal liver cells; assay: SRB cytotoxicity assay on normal cells; format: cell-based
Procedure, shortened: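 Mouse normal liver BNL cells were grown in DMEM with 10% heat-inactivated FBS, penicillin and streptomycin, at 37 °C in 5% CO2. […] SRB assay: 10% TCA fixation at 4 °C for 1 h, 0.4% SRB for 10 min at room temperature, 1% acetic acid washes, 10 mM Tris solubilisation, absorbance at 540 nm. Mean of three, with SD.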

E. coli MurA enzyme = E. coli MurA enzyme (Escherichia coli, UniProt P0A749); assay: MurA enzyme inhibition assay; format: biochemical
[27] = Physical and chemical stability after gamma irradiation; format: physicochemical; conditions: gamma radiation 3.0 kGy to 20.0 kGy
Procedure, shortened: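 Compound powders in sterile tubes were irradiated by a 60Co source at 3.0, 5.0, 7.0, 10.0, 15.0 and 20.0 kGy, at a dose rate of 0.9 kGy h−1. Non-irradiated and irradiated samples were checked for physical and chemical changes by UV-VIS spectrophotometry at 560 nm.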

[28] = 10 μM (DMSO), mean of three ± SEM

Sequence of E. coli MurA enzyme (P0A749 whole entry): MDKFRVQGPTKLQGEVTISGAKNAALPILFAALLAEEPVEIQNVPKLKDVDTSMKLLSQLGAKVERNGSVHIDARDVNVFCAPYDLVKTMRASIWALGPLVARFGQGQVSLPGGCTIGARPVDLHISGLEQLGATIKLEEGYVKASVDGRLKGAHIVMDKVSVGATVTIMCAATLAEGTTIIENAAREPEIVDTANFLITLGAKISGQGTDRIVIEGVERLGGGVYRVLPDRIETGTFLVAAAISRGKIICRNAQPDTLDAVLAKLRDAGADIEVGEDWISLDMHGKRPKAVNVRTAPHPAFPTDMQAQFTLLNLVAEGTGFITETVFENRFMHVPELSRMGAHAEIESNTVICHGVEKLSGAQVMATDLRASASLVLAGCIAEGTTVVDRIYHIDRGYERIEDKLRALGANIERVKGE

SMILES: O=[N+]([O-])c1ccc(-c2nn(-c3ccccc3)c3sc(NC(c4ccc[nH]4)P(=O)(Oc4ccccc4)Oc4ccccc4)nc23)cc1 (stereo not drawn) [Compound 6b, Diphenyl(((3-(4-nitrophenyl)-1-phenyl-1H-pyrazolo[4,3-d]thiazol-5-yl)amino)(1H-pyrrol-2-yl)methyl)phosphonate]
- zone of inhibition at 10 µM (E. faecalis KA247 [1]; Enterococcus faecalis, KA247, read-out: Average diameter of inhibition zone (ZI)): 22 ± 0.55 mm
- zone of inhibition at 10 µM (S. aureus KA112 [2]; Staphylococcus aureus, KA112, read-out: Average diameter of inhibition zone (ZI)): 23 ± 0.77 mm
- zone of inhibition at 10 µM (E. coli KA780 [3]; Escherichia coli, KA780, read-out: Average diameter of inhibition zone (ZI)): 24 ± 0.86 mm
- zone of inhibition at 10 µM (P. mirabilis KA320 [4]; Proteus mirabilis, KA320, read-out: Average diameter of inhibition zone (ZI)): 22 ± 0.12 mm
- zone of inhibition at 10 µM (C. albicans KA205 [5]): 21 ± 0.91 mm
- zone of inhibition at 10 µM (C. tropicalis KA205 [6]): 21 ± 0.7 mm
- MIC (E. faecalis KA247 [7]): 0.25 µg/mL (≈ 0.385 µM)
- MIC (S. aureus KA112 [8]): 0.125 µg/mL (≈ 0.193 µM)
- MBC (S. aureus KA112 [8]): 0.5 µg/mL (≈ 0.771 µM)
- MIC (E. coli KA780 [9]): 0.125 µg/mL (≈ 0.193 µM)
- MBC (E. coli KA780 [9]): 0.5 µg/mL (≈ 0.771 µM)
- MIC (P. mirabilis KA320 [10]): 0.25 µg/mL (≈ 0.385 µM)
- MBC (P. mirabilis KA320 [10]): 1 µg/mL (≈ 1.54 µM)
- MIC (C. albicans KA205 [11]): 0.25 µg/mL (≈ 0.385 µM)
- MFC (C. albicans KA205 [11]): 1 µg/mL (≈ 1.54 µM)
- MIC (C. tropicalis KA205 [12]): 0.5 µg/mL (≈ 0.771 µM)
- MFC (C. tropicalis KA205 [12]): 1 µg/mL (≈ 1.54 µM)
- higher activity by MIC (bacterial isolates [13]): ~8 folds

SMILES: OC(Cn1cncn1)(Cn1cncn1)c1ccc(F)cc1F [FCA, fluconazole, reference compound]
- zone of inhibition at 10 µM (C. albicans KA205 [5]): 17 ± 0.99 mm
- zone of inhibition at 10 µM (C. tropicalis KA205 [6]): 17 ± 0.15 mm
- zone of inhibition at 10 µM (fungal isolates [14]): 17 mm
- MIC (C. albicans KA205 [11]): 2 µg/mL (≈ 6.53 µM)
- MFC (C. albicans KA205 [11]): 1 µg/mL (≈ 3.27 µM)
- MIC (C. tropicalis KA205 [12]): 4 µg/mL (≈ 13.1 µM)
- MFC (C. tropicalis KA205 [12]): 0.5 µg/mL (≈ 1.63 µM)
- bactericidal/fungicidal effect [15]: bactericidal and fungicidal activities
- MFC (fungal isolates [16]): 2 µg/mL (≈ 6.53 µM)
- time of maximum killing rate / maximum reduction in cell counts (fungal isolates [17]): 48 h

SMILES: NC(N)=NCCC[C@H](NC(=O)[C@@H](N)Cc1ccccc1)C(=O)Nc1ccc2ccccc2c1 [PAβN] (H-Phe-Arg-βNA)
- EtBr accumulation (E. coli Kam3-AcrB): increases the accumulation of EtBr

SMILES: CN(C)c1ccc(C(Nc2nc3c(-c4ccc([N+](=O)[O-])cc4)nn(-c4ccccc4)c3s2)P(=O)(Oc2ccccc2)Oc2ccccc2)cc1 (stereo not drawn) [Compound 5b, Diphenyl((4-(dimethylamino)phenyl)((3-(4-nitrophenyl)-1-phenyl-1H-pyrazolo[4,3-d]thiazol-5-yl)amino)methyl)phosphonate]
- Average diameter of inhibition zone (ZI) (E. faecalis KA247 [1]; [28]): 23 ± 0.88 mm
- Average diameter of inhibition zone (ZI) (S. aureus KA112 [2]; [28]): 24 ± 0.03 mm
- Average diameter of inhibition zone (ZI) (E. coli KA780 [3]; [28]): 25 ± 0.00 mm
- Average diameter of inhibition zone (ZI) (P. mirabilis KA320 [4]; [28]): 23 ± 0.78 mm
- Average diameter of inhibition zone (ZI) (C. albicans KA205 [5]; [28]): 22 ± 0.22 mm
- Average diameter of inhibition zone (ZI) (C. tropicalis KA205 [6]; [28]): 21 ± 0.32 mm
- MIC (E. faecalis KA247 [7]): 0.125 µg/mL (≈ 0.178 µM)
- MIC (S. aureus KA112 [8]): 0.06 µg/mL (≈ 0.0854 µM)
- MBC (S. aureus KA112 [8]): 1 µg/mL (≈ 1.42 µM)
- MIC (E. coli KA780 [9]): 0.06 µg/mL (≈ 0.0854 µM)
- MBC (E. coli KA780 [9]): 0.5 µg/mL (≈ 0.712 µM)
- MIC (P. mirabilis KA320 [10]): 0.25 µg/mL (≈ 0.356 µM)
- MBC (P. mirabilis KA320 [10]): 0.5 µg/mL (≈ 0.712 µM)
- MIC (C. albicans KA205 [11]): 0.125 µg/mL (≈ 0.178 µM)
- MFC (C. albicans KA205 [11]): 1 µg/mL (≈ 1.42 µM)
- MIC (C. tropicalis KA205 [12]): 0.5 µg/mL (≈ 0.712 µM)
- MFC (C. tropicalis KA205 [12]): 0.5 µg/mL (≈ 0.712 µM)
- combination effect (E. faecalis KA247 [18]): S (FICI ≤ 0.5 (synergism))
- Fractional inhibitory concentration index (ΣFICI) (E. faecalis KA247 [18]; combination with fosfomycin): 0.5
- combination effect (S. aureus KA112 [19]): S (FICI ≤ 0.5 (synergism))
- Fractional inhibitory concentration index (ΣFICI) (S. aureus KA112 [19]; combination with fosfomycin): 0.5
- combination effect (E. coli KA780 [20]): S (FICI ≤ 0.5 (synergism))
- Fractional inhibitory concentration index (ΣFICI) (E. coli KA780 [20]; combination with fosfomycin): 0.25
- combination effect (P. mirabilis KA320 [21]): S (FICI ≤ 0.5 (synergism))
- Fractional inhibitory concentration index (ΣFICI) (P. mirabilis KA320 [21]; combination with fosfomycin): 0.25
- combination effect (C. albicans KA205 [22]): P (0.5 < FICI > 1 (partial synergism))
- Fractional inhibitory concentration index (ΣFICI) (C. albicans KA205 [22]; combination with fluconazole): 0.75
- combination effect (C. tropicalis KA205 [23]): P (0.5 < FICI > 1 (partial synergism))
- Fractional inhibitory concentration index (ΣFICI) (C. tropicalis KA205 [23]; combination with fluconazole): 0.75
- microbial reduction relative to the initial inoculum (MDR microbial isolates): ≥ 3 log10
- time of maximum killing rate (bacterial isolates [24]): 8 h
- time of maximum killing rate / maximum reduction in cell counts (fungal isolates [17]): 18 h
- effect on outer membrane (SEM image) [25]: perturbation in the membrane and distinct ruptures of the OM integrity
- IC50 [26]: > 100 µM
- IC50 (E. coli MurA enzyme; IC50, preincubation 0 min): 45 µM
- IC50 (E. coli MurA enzyme; IC50, preincubation 10 min): 4.5 µM
- RA (residual activity) (E. coli MurA enzyme; at 100 μM, preincubation 10 min): 4 ± 0.55%
- remaining activity at 100 µM (E. coli MurA enzyme; read-out: RA (residual activity), at 100 μM, preincubation 10 min): 7%
- physical changes (odor, color, clarity, solubility, and form) after irradiation [27]: no changes occurred
- stability of the chemical structure after irradiation ([27]; UV-VIS spectrophotometer): confirmed the stability of the chemical structure
